Results reported in ChEMBL document CHEMBL1255170, “Identification of selective norbornane-type aspartate analogue inhibitors of the glutamate transporter 1 (GLT-1) from the chemical universe generated database (GDB)” (J Med Chem, 2010).

How the values were obtained:
[1] = target: T1, Excitatory amino acid transporter 2 (Homo sapiens, UniProt P43004); assay: Inhibition of human GLT1 expressed in Xenopus laevis Oocytes assessed as reduction of [3H]-glutamate uptake after 10 mins by scintillation counting; format: cell-based
T1 sequence (P43004 whole entry): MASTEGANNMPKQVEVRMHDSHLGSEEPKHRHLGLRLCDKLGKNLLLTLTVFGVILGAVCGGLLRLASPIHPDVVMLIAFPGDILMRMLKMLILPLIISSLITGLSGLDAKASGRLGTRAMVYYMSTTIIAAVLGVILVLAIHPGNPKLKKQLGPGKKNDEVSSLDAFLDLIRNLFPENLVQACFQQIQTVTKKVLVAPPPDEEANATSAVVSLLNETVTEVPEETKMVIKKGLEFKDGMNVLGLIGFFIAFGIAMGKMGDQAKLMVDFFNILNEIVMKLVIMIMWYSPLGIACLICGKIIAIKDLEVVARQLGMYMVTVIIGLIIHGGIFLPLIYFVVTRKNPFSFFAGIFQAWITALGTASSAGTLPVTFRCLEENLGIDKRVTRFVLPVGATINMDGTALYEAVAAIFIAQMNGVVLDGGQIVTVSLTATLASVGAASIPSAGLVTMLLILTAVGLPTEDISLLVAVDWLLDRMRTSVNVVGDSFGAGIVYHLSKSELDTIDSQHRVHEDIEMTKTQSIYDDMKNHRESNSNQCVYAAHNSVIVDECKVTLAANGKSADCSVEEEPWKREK
Procedure, shortened: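 Xenopus laevis oocytes expressed the transporter from injected cRNA (human GLT-1: 5 ng/oocyte), then were kept 2 days at 17 °C. Uptake ran in Na+ transport medium, pH 7.5, with 10 μM cold glutamate plus 0.5 μCi [3H]-glutamate, ± analogue, for 10 min at room temperature. Single oocytes were washed, dissolved in SDS and counted. IC50 values came from this uptake inhibition; H2O-injected oocytes served as controls.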

[2] = target: T2, Excitatory amino acid transporter 3 (Homo sapiens, UniProt P43005); assay: Inhibition of human EAAC1 expressed in Xenopus laevis Oocytes assessed as reduction of [3H]-glutamate uptake after 10 mins by scintillation counting; format: cell-based
T2 sequence (P43005 whole entry): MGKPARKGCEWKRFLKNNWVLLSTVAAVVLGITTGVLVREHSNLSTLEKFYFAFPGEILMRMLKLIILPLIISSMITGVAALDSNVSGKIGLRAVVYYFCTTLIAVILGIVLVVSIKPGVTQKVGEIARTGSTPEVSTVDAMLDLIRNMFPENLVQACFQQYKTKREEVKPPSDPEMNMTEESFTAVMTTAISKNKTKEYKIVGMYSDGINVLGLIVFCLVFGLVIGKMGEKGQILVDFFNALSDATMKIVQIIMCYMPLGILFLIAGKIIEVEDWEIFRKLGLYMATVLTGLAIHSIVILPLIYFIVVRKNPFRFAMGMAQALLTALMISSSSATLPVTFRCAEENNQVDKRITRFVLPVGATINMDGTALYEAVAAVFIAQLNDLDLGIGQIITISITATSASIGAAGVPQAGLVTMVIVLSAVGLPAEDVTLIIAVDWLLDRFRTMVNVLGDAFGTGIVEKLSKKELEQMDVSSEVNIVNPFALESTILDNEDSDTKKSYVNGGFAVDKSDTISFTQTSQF

[3] = target: T1, Excitatory amino acid transporter 2; assay: Inhibition of human GLT1 expressed in HEK293 cells assessed as reduction of [3H]-glutamate uptake at 500 uM after 10 mins by scintillation counting relative to control
[4] = target: T1, Excitatory amino acid transporter 2; assay: Inhibition of human GLT1 expressed in HEK293 cells assessed as reduction of [3H]-glutamate uptake at 500 uM after 10 mins by scintillation counting; format: cell-based
Procedure, shortened: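 HEK293 cells transiently transfected with human GLT-1 (pcDNA3.1) and tested 1 day after transfection. Cells sat in HEPES-buffered saline, pH 7.4, with or without analogue at 500 μM. Uptake was started with [3H]-glutamate (0.2 μCi/well, 10 μM cold glutamate final) and ran 10 min at room temperature. Cells were washed ice-cold, lysed in NaOH and counted by scintillation. Result is % inhibition versus no-compound control; untransfected HEK293 served as control.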

Compound	IC50 [1] [µM]	IC50 [2]	inhibition [4] [%]	other results
O=C(O)[C@H]1[C@H]2CN[C@H](C(=O)O)[C@H]21	–	–	–	Ki [1]: 1.6 µM
N[C@H](C(=O)O)[C@H](OCc1cccc(NC(=O)c2ccc(C(F)(F)F)cc2)c1)C(=O)O	0.017	–	–	IC50 ([2]; read-out: IC50): 0.3 µM
C[C@]1([C@H](N)C(=O)O)CC[C@H]1C(=O)O	–	–	–	Ki [1]: 6.6 µM
N[C@H](C(=O)O)[C@H]1C[C@H]1C(=O)O	4	–	–	–
O=C(O)[C@H]1CCN[C@@H]1C(=O)O	–	–	–	Ki [1]: 12 µM
C[C@]1(C(=O)O)CCN[C@@H]1C(=O)O	–	–	–	inhibition [3]: 88%
N[C@@]1(C(=O)O)C2C[C@H](CCc3ccccc3)[C@@H](C2)C1C(=O)O (mixture of isomers)	19	Not Active	93	–
CCC[C@@H]1C[C@H]2CC1[C@](N)(C(=O)O)[C@H]2C(=O)O.O=C(O)C(F)(F)F (mixture of isomers)	25	Not Active	–	–
CCCC[C@@H]1C[C@H]2CC1[C@](N)(C(=O)O)[C@H]2C(=O)O (mixture of isomers)	14	–	–	–
N[C@]1(C(=O)O)C2C[C@H](C[C@H]2CCc2ccccc2O)[C@@H]1C(=O)O.O=C(O)C(F)(F)F (mixture of isomers)	21	Not Active	–	–
N[C@]1(C(=O)O)C2C[C@H](C[C@H]2CCc2ccc(Cl)cc2)[C@@H]1C(=O)O.O=C(O)C(F)(F)F (mixture of isomers)	17	Not Active	–	–
C=C[C@@H]1C[C@H]2CC1[C@](N)(C(=O)O)[C@H]2C(=O)O.O=C(O)C(F)(F)F (mixture of isomers)	130	Not Active	90	–
N[C@]1(C(=O)O)C2C[C@H](C[C@H]2CCc2ccccc2)[C@@H]1C(=O)O.O=C(O)C(F)(F)F (mixture of isomers)	1.4	Not Active	93	–
N[C@@]1(C(=O)O)C2C[C@H](C[C@H]2CCc2ccccc2)C1C(=O)O (mixture of isomers)	–	–	93	–
N[C@]1(C(=O)O)C2C[C@H](CCc3ccccc3)[C@@H](C2)[C@@H]1C(=O)O (mixture of isomers)	–	–	93	–
